Compound activity deposited in PubChem by several laboratories.
Rows were chosen to be rich in hits. Some 2.6% of all compounds tested hit in one or more screens of this group.
Rin1-Abl PPI inh = inhibitors of Rin1-Abl protein binding, primary screen, biochemical, TR-FRET; Tyrosine-protein kinase ABL1 (Homo sapiens) + Ras and Rab interactor 1 (Homo sapiens), …; inhibition, % at 7.35 µM; hit rate 0.4% among 360,000; AID 588664, 2011; in the data active = inhibition above about 5%, passing the limit was not always enough
GRK2 aptamer HTS = compounds blocking aptamer binding on GRK2 – biochemical, human GRK2, bead flow cytometry, HTS, primary screen | Beta-adrenergic receptor kinase 1 (Homo sapiens), P25098 | FAM-aptamer displacement from GRK2 | inhibition of aptamer binding, % at 10 µM | hit rate 0.59% among 330,000 | AID 488847, 2010;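 active = inhibition of aptamer binding above 40%, roughly 3 SD of noise, on plates passing a quality check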;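 also: median bead fluorescence of bound FAM aptamer so fluorescent compounds give negative values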
T cell modulator = modulators of CD8 T cell-vesicle binding, primary screen, mouse 2C CD8+ T cells, flow cytometry. response (vesicle binding), % at 7 µM. 2C CD8+ T cell-vesicle binding; hits give low values. hit rate 0.068% among 330,000;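 active = response, share of CD8 T cells binding vesicles, and their 90th percentile fluorescence all below set limits, cut at about 80% in these data, passing the limit was not always enough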;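 also: values below 100% mean blocked vesicle binding to the CD8+ T cells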
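System: murine 2C transgenic CD8+ T lymphocytes; also added: QL9-loaded Drosophila micro-vesicles; times: binding 1.5 h at 37 °C; measured by: flow cytometry, PE anti-B7-1 (FL2) versus Alexa647 anti-CD8 (FL8), PFA-fixed; control set: Peptide-free naked vesicles (low) and QL9 vesicles with 0.7% DMSO vehicle (high)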
SKN-1 inh = suppressors of acrylamide-induced Pgst-4::GFP reporter in worms, primary screen, SKN-1 inhibitor project, whole organism, uHTS, GFP/RFP fluorescence ratio, strain VP596 | hit rate 0.49% among 360,000 | C. elegans VP596 Pgst-4::GFP/RFP ratio, 24 h | inhibition, % at 21.8 µM | AID 624304, 2012;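 active = interference check ratio from 0.5 to 1.5 plus GFP to RFP signal ratio inhibition reaching or exceeding a fixed threshold, cut at about 30% in these data, passing the limit was not always enough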
Myeloid diff MLP = induction of myeloid progenitor differentiation, primary screen, cell-based, flow cytometry, MLPCN library | ER-HoxA9 myeloid progenitors, lysozyme-GFP differentiation | hit rate 1% among 360,000 | calls only at 10 µM;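 active = normalized GFP-positive differentiation at or above the plate's own cutoff, the solvent-only control mean plus 3 SD; inconclusive = no clear call, values can overlap the other calls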;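 also: cells exposed to compound for four days before flow analysis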
Rce1 inh = yeast Rce1p protease inhibitors, primary screen, biochemical, fluorescence, cell-free homogeneous | CAAX prenyl protease 2 (Saccharomyces cerevisiae (strain ATCC 204508 / S288c)), Q03530 | yeast membranes, quenched prenylated peptide cleavage fluorescence | calls only | hit rate 0.27% among 290,000;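 active = fall in fluorescence gain of 50% or more versus controls, with final raw signal at or below 3038400; inconclusive = same 50% fall but final raw signal above 3038400; inactive = fall in fluorescence gain under 50%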;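 also: plate controls were neutral control wells for no effect and wells lacking membranes for full effect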
Target sequence (Q03530 whole entry, looked up): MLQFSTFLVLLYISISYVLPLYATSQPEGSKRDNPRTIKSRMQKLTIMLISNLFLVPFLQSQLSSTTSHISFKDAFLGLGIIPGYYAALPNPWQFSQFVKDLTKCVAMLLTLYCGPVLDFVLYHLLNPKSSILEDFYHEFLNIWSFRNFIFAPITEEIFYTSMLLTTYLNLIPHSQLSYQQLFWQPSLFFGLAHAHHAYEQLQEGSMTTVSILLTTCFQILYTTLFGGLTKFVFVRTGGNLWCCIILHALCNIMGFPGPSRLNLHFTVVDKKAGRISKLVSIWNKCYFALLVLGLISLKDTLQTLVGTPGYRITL
Myeloid diff CP1 = inducers of myeloid progenitor differentiation, confirmation, cell-based, GFP/Mac1 flow cytometry, cherry pick 01. shares compounds with Myeloid diff MLP. ER-HoxA9 myeloid progenitors, GFP/Mac1 double-positive flow. calls only. hit rate 2% among 2,300;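 active = share of green or green-and-red cells above 9 and 9% in run 1 or 4 and 3% in run 2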
GFP autofluor = compound fluorescence in myeloid differentiation counter-screen; ER-HoxA9 myeloid progenitors, no estrogen, GFP autofluorescence flow cytometry; vehicle wells 0%, positive control 100%; shares compounds with Myeloid diff MLP; hit rate 7.4% among 2,300; AID 651707; fluorescence response, % (test concentration not listed);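 active = over 5% cells positive for green fluorescent reporter, or over 2% positive for both it and APC stain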;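 also: range taken on the double positive population between DMSO and positive control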
Starred values were filed as active, the others as inactive; i = inactive; ? = inconclusive; . = no result given; + = active, no number.

SMILES | Rin1-Abl PPI inh | GRK2 aptamer HTS | T cell modulator | SKN-1 inh | Myeloid diff MLP | Rce1 inh | Myeloid diff CP1 | GFP autofluor
COc1ccccc1NC(=O)CSc1nnnn1-c1ccc2c(c1)OCO2 | 6 | 2 | 548 | 6 | i | i | i | 0
Cc1ccc(C(=O)N/N=C/c2ccc(OC(=O)c3ccccc3Cl)cc2)cn1 | 5 | 0 | 190 | 5 | i | i | . | .
O=C(CCN1C(=O)c2ccccc2C1=O)NCc1ccccc1 | 0 | 0 | 348 | 7 | i | i | . | .
CCN1C(=O)[C@H]2[C@H]3CN=C(SCc4ccccc4)N3[C@@](Cc3ccccc3)(C(=O)OC)[C@H]2C1=O | 3 | 2 | . | -4 | i | . | i | 1
CCOC(=O)c1c(C)[nH]c(C(=O)N/N=C\c2ccccc2Cl)c1C | -3 | 0 | 249 | 5 | i | i | i | 0
CCCCCCCNc1cccc(C)c1 | 0 | 0 | 331 | 16 | i | i | i | 1
CC1(NC(=O)Nc2cccc(Br)c2)CCS(=O)(=O)C1 (centres undefined) | 2 | 0 | 227 | 17 | i | . | . | .
Cc1ccc(NC(=O)CN(C)C(=O)c2cn(Cc3ccccc3)nc2-c2cccnc2)cc1 | -3 | . | . | -8 | i | . | . | .
COc1cc(C)c(CN2CCCCC2CO)cc1C (centres undefined) | 3 | 0 | 306 | 5 | + | i | i | 0
COC(=O)/C=C/CC(C)OS(N)(=O)=O (centres undefined) | 0 | 1 | 553 | 1 | i | i | . | .
COc1cccc(C(=O)c2cn(CC(=O)NCc3ccco3)c3nc(C)ccc3c2=O)c1 | 0 | 5 | 132 | 9 | ? | i | . | .
CC1Cc2ccccc2N1C(=O)c1ccnc(C(C)(C)C)c1 (centres undefined) | 1 | 0 | 452 | 10 | + | i | i | 0
CCn1c(Cc2ccccc2)nnc1SCC(=O)Nc1ccccc1N1CCOCC1 | 1 | 3 | 271 | -3 | i | i | . | .
COc1ccccc1C(=O)Nc1ccccc1N1CCCCC1 | -1 | 0 | 230 | -28 | i | i | . | .
Cc1cc(C)n2c(NC3CCCCC3)c(-c3ccccn3)nc2n1 | . | . | . | 8 | i | . | . | .
O=C1C=CN2CCCCC2CC1 (centres undefined) | 0 | 0 | 217 | 17 | + | . | i | 5
COc1ccc(Nc2nc(N)nc(CN3CCN(c4ccc(F)cc4)CC3)n2)cc1 | -6 | 1 | 124 | -5 | i | i | i | 0
CCc1ccc(C=C2SC(=S)N(CCCC(=O)Nc3ccc(C(=O)O)cc3)C2=O)cc1 | -2 | . | . | 7 | i | . | i | 0
OC(Cn1ccnc1)c1ccc(Cl)cc1Cl (centres undefined) | 4 | 4 | 249 | 11 | i | i | . | .
O=C(NC1(C(F)(F)F)NC(=O)N(Cc2ccco2)C1=O)c1cccnc1 (centres undefined) | -3 | 0 | 584 | -1 | + | i | i | 0
Cn1nnnc1SCC(=O)Nc1ccc(Cl)c(S(=O)(=O)N2CCOCC2)c1 | -1 | 0 | 100 | -3 | i | . | . | .
CC(C)(C)OC(=O)C[C@@H]1C/C=C\C[C@H](CC(=O)N[C@H](CO)Cc2ccccc2)C(=O)N[C@@H](Cc2ccccc2)COC1=O | 0 | 6 | 248 | 3 | i | . | i | 0
CCc1cc(CNC(=O)C2CCC(=O)N(Cc3ccc(Cl)cc3)C2)on1 (centres undefined) | 1 | 1 | 451 | 5 | i | i | . | .
COc1cccc(CC2(CO)CCN(Cc3cnc(N4CCOCC4)s3)CC2)c1 | 6 | 7 | 320 | 2 | i | i | . | .
COc1cccc(-c2cccc(NC(=O)C3CCN(C4CCOCC4)CC3)c2)c1 | 2 | 0 | 252 | 2 | i | i | . | .
SMILES | Rin1-Abl PPI inh | GRK2 aptamer HTS | T cell modulator | SKN-1 inh | Myeloid diff MLP | Rce1 inh | Myeloid diff CP1 | GFP autofluor
Nc1ccc(Cl)c(S(=O)(=O)Nc2ccc(Cl)cc2)c1 | -2 | 2 | 350 | -6 | i | i | . | .
O=C(NNC(=O)c1n[nH]c2ccccc12)c1ccccc1 | 4 | . | . | 23 | i | . | . | .
C[C@H](O)[C@@H]1C(=O)N2CCc3ccc(-c4ccccc4)cc3[C@@H]2C[C@@H]1N(C)C(=S)Nc1ccc(F)cc1 | 0 | . | . | 4 | i | . | i | 87*
O=S(=O)(CCc1ccccc1)CS(=O)(=O)CCc1ccccc1 | 2 | . | . | 5 | i | . | . | .
Clc1cccc(Nc2nc(N3CCOCC3)nc(N3CCOCC3)n2)c1 | 0 | 1 | 225 | -10 | i | i | i | 0
CN(C)c1ccc(CNCc2cccnc2)cc1 | 0 | 0 | 99 | -9 | i | i | i | 0
N#C/C(=N\Nc1ccc(S(=O)(=O)N2CCc3ccccc32)cc1)C(N)=S | -1 | 1 | 157 | 6 | + | i | i | 0
CCN1C(=O)[C@H]2[C@@H](c3ccc(C(F)(F)F)cc3)N[C@]3(CCCN(CC4CCCCC4)C3=O)[C@H]2C1=O | 4 | . | . | -11 | + | . | i | 0
CCN(CC)CCNC(=O)CN1C(=O)CSc2ccc(S(=O)(=O)N3CCOCC3)cc21 | -3 | . | . | -3 | i | . | . | .
Cc1cnc(NC(=O)C2CC=CCC2)s1 (centres undefined) | 2 | 0 | 269 | 12 | i | i | . | .
Cc1cc(C)c(C#N)c(SCCS(=O)(=O)c2ccc(Cl)cc2)n1 | -4 | 0 | 181 | -7 | i | i | . | .
C=CCN1C=C/C(=C\C=C(C#N)C#N)c2ccccc21 | -9 | 0 | 202 | 35* | + | i | i | 1
CCCCN1CC(COCc2ccccc2)Oc2cccc(N3CCCC3)c2S1(=O)=O (centres undefined) | -2 | . | . | -3 | i | . | i | 0
